In publication PMC2785155 (The Journal of Biological Chemistry, 2009):

Tests used:
SufBC [1] = target: T1, SufBC (Thermotoga maritima, UniProt Q9X188); experiment: stopped-flow ADP dissociation trapped by MDCC-ParM; format: binding; conditions: 50 mM Tris-HCl pH 7.5, 100 mM KCl, 5 mM MgCl2, 2 mM dithiothreitol, 20 °C
T1 sequence (Q9X188 1-246): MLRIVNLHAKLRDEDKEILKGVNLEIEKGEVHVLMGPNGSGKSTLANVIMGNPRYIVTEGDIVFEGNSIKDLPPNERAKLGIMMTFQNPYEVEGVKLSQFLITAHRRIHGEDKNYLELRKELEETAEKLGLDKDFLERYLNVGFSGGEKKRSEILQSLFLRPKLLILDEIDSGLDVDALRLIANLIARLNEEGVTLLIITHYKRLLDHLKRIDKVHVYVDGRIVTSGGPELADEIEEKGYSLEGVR
T1 sequence (Q9X189 1-464 partner): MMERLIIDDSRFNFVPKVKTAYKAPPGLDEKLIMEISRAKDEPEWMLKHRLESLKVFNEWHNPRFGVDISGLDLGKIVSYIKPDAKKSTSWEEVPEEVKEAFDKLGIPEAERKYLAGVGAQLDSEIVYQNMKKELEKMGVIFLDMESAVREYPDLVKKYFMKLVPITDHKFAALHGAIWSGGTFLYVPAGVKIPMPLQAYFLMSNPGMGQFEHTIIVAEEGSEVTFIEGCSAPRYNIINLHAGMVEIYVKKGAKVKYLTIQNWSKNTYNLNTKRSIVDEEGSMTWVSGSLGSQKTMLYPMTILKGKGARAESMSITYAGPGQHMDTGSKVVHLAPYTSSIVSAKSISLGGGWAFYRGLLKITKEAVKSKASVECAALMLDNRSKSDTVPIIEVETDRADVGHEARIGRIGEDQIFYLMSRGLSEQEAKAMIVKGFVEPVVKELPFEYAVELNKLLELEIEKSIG
Outline: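 SufBC (13 μM) was preincubated with 4 μM ADP in one stopped-flow syringe. It was rapidly mixed with 80 or 160 μM MDCC-ParM ADP sensor, which traps ADP released from SufBC. ADP dissociation was read from the change in MDCC fluorescence over time.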

SufBC [2] = target: T1, SufBC; conditions: 50 mM Tris-HCl pH 7.5, 100 mM KCl, 5 mM MgCl2, 2 mM dithiothreitol, 20 °C

rate constant (ADP dissociation) (SufBC [1]) [s⁻¹]	SMILES	single-turnover stopped-flow, MDCC-PBP and MDCC-ParM sensors (SufBC [2])
0.046	Nc1ncnc2c1ncn2[C@@H]1O[C@H](COP(=O)(O)OP(=O)(O)O)[C@@H](O)[C@H]1O [ADP]	–
–	Nc1ncnc2c1ncn2[C@@H]1O[C@H](COP(=O)(O)OP(=O)(O)OP(=O)(O)O)[C@@H](O)[C@H]1O [ATP]	study ADP and Pi release during a single turnover of ATP hydrolysis by SufBC
